Experimental data from paper PMC2998688 (British Journal of Pharmacology, 2010).
Several values for one entry are separate records, joined by “and”; a condition that tells them apart may be missing. Identical values can stand only once.

Tests used:
[1] = target: IBC^R504Q fragment of IP3R1 (Rattus norvegicus, UniProt P29994, R504Q); assay: Equilibrium-competition 3H-IP3 binding to IBC^R504Q; details: CLM
Outline: (§1)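 His6-tagged rat IP3R1 IBC (residues 224–604, S1 site included), wild type or point mutant, expressed in E. coli BL21(DE3) (0.5 mM IPTG, 20 h, 15°C). Lysate (~1–10 µg protein) incubated 5 min at 4°C in CLM (pH 7.0, free Ca2+ 220 nM) with 3H-IP3 (0.75–3 nM) and competitor. PEG/γ-globulin precipitation, scintillation counting. Hill fit; Kd by Cheng–Prusoff; ΔpKd from log differences.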

[2] = target: IBC (IP3-binding core, residues 224–604 of IP3R1) (Rattus norvegicus, UniProt P29994); assay: Equilibrium-competition 3H-IP3 binding to the IBC; details: CLM
Chain of IBC (IP3-binding core, residues 224–604 of IP3R1) (P29994 224-604): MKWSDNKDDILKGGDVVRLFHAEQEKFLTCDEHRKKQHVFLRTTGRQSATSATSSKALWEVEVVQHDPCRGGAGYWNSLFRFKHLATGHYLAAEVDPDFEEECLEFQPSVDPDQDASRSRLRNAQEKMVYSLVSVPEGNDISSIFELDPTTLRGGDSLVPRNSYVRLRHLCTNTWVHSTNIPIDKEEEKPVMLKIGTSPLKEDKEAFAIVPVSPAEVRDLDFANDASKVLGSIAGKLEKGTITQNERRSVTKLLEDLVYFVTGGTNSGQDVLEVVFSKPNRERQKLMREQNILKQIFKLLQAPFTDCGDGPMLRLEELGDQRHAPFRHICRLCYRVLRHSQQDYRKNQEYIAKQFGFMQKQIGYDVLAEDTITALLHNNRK
Outline: as §1

[3] = target: IBC^R568Q fragment of IP3R1 (Rattus norvegicus, UniProt P29994, R568Q); assay: Equilibrium-competition 3H-IP3 binding to IBC^R568Q
Chain of IBC^R568Q fragment of IP3R1 (P29994 224-604 R568Q): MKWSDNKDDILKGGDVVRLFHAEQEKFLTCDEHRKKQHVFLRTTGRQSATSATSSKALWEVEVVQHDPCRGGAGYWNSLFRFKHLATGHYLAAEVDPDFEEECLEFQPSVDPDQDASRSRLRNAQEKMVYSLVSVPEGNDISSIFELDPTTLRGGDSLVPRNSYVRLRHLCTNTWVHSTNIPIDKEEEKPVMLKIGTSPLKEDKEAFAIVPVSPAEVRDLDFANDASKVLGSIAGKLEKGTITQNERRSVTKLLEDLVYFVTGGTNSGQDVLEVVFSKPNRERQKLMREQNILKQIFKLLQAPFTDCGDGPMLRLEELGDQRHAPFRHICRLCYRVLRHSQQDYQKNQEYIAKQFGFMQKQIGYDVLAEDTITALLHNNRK
Outline: as §1

[4] = target: IP3R1^R568Q (Rattus norvegicus, UniProt P29994, DEL318-332/R568Q); assay: Ca2+ release from permeabilized DT40 cells expressing only IP3R1^R568Q; format: cell-based
Chain of IP3R1^R568Q (P29994 1-2735 isoform P29994-2 R553Q): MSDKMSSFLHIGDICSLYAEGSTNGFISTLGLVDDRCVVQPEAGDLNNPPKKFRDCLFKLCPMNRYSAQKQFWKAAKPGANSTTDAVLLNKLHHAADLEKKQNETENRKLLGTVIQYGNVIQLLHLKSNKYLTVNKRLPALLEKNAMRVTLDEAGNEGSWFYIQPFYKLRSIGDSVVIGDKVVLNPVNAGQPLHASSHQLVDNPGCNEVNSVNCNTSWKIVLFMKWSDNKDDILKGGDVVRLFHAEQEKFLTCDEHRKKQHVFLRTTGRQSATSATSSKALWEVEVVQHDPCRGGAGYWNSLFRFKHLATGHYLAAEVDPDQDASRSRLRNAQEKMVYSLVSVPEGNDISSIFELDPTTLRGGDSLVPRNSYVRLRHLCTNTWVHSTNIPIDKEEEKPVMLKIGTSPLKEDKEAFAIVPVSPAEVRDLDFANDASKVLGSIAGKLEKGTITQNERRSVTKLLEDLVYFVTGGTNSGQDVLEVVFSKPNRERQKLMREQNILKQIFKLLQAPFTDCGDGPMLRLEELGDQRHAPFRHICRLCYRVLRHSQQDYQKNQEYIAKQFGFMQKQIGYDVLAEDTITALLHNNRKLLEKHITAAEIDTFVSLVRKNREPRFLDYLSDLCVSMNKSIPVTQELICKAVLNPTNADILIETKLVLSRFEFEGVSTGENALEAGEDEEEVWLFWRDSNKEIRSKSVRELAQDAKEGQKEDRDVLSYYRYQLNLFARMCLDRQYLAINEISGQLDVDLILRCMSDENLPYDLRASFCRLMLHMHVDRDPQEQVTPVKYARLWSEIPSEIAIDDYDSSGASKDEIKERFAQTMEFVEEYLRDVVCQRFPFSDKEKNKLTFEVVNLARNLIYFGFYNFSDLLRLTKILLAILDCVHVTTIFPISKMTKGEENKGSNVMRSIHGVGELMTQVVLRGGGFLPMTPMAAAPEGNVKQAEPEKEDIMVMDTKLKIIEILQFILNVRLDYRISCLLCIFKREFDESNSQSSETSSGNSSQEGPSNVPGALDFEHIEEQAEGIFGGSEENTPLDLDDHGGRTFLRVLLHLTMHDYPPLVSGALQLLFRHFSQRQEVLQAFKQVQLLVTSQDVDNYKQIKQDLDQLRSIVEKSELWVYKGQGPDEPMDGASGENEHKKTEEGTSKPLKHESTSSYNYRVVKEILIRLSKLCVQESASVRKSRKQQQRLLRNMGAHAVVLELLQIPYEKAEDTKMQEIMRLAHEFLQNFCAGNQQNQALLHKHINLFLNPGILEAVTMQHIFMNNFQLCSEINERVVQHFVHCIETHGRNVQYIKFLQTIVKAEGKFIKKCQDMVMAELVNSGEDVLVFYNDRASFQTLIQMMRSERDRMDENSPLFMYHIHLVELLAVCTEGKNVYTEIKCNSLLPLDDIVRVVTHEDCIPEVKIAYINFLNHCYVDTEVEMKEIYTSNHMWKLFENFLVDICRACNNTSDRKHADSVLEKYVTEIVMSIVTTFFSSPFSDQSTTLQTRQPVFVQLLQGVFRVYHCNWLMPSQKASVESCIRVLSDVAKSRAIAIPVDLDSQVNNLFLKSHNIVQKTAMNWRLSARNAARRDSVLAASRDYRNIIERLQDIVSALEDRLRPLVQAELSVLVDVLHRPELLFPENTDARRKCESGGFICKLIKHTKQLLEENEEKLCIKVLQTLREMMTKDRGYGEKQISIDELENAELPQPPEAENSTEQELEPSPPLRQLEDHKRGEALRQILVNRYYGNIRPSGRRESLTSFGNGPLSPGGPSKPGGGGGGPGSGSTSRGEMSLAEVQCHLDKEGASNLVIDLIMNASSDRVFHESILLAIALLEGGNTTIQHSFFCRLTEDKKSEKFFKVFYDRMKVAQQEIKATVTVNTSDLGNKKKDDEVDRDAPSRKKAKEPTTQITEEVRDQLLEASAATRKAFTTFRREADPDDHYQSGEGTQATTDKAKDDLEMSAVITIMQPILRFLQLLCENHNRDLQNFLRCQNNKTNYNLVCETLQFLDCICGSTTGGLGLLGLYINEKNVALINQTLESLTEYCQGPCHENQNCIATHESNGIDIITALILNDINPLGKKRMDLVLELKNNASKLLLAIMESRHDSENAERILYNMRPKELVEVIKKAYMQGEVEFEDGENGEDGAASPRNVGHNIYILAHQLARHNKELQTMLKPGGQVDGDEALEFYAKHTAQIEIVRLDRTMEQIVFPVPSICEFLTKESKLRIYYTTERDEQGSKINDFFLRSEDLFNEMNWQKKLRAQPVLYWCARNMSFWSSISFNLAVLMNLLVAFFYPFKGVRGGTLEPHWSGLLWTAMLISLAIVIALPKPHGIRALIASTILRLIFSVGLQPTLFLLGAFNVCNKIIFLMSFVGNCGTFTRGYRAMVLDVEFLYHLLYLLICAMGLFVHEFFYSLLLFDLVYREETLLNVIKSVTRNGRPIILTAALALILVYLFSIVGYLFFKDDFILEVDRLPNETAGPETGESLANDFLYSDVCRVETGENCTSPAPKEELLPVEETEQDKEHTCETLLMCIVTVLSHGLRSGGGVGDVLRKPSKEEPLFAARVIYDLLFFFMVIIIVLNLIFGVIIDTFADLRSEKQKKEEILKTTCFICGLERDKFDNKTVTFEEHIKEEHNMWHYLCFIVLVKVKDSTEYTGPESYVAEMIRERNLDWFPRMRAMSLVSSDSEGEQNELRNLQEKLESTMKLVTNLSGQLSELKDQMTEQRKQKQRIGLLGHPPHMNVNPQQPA
Outline: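 Mag-fluo-4 AM (20 µM, 1 h, 20°C) loaded into DT40 cells lacking endogenous IP3R and stably expressing mutant rat IP3R1. Cells were saponin-permeabilized (10 µg·mL−1) into Mg2+-free CLM with 10 µM FCCP, free Ca2+ ~220 nM. Stores were loaded with 1.5 mM MgATP before test compound was added. Fluorescence was read at 485/520 nm, 20°C. Release is a fraction of ATP-dependent uptake, Hill-fitted for EC50, with ΔpEC50 versus wild type from log values. Three determinations per experiment, 4–6 experiments.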

[5] = target: full-length IP3R1 (Rattus norvegicus, UniProt P29994); format: binding; details: full-length IP3R1, TEM
[6] = target: NT (residues 1–604) of IP3R1 (Rattus norvegicus, UniProt P29994, DEL318-332); assay: Equilibrium-competition 3H-IP3 binding to the NT fragment; details: for Binding ΔpKd, IP3 / AdA: pair IP3 / AdA
Chain of NT (residues 1–604) of IP3R1 (P29994 1-589 isoform P29994-2 limits assumed, stated change not applied): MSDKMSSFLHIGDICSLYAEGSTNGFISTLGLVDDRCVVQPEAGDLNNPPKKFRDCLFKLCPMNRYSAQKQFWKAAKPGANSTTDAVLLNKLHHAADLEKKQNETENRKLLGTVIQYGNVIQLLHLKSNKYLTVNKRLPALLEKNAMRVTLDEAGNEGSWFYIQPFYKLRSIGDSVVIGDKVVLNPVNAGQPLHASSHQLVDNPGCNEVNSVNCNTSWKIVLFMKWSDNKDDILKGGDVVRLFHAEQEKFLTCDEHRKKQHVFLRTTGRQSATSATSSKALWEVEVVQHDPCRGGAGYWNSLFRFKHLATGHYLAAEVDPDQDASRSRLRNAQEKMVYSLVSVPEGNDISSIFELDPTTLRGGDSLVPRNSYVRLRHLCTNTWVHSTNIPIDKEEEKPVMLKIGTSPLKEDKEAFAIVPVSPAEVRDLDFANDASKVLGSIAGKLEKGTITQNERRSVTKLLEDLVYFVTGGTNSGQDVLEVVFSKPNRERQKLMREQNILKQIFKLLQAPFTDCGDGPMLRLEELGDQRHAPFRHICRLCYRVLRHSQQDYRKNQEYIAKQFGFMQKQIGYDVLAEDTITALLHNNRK
Outline: (§2)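 Rat IP3R1 N-terminal fragment (residues 1–604, lacking S1 site), His6-tagged, wild type or point mutant, expressed in E. coli BL21(DE3) as bacterial lysate (~1–10 µg protein). Competed against 1.5 nM 3H-IP3 for 5 min at 4°C in TEM (50 mM Tris, 1 mM EDTA, pH 8.3) or, for wild-type NT only, CLM (pH 7.0). Counted after PEG precipitation. Hill fit; Kd by Cheng–Prusoff; ΔpKd from log values.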

[7] = target: rat IP3R1 (recombinant, expressed in DT40 cells) (Rattus norvegicus, UniProt P29994); assay: Ca2+ release from intracellular stores of permeabilized DT40-IP3R1 cells; format: cell-based; details: for fold more potent than IP3 in functional assays: Ca2+ release, relative to IP3
[8] = target: IP3R1^R504Q (Rattus norvegicus, UniProt P29994, DEL318-332/R504Q); assay: Ca2+ release from permeabilized DT40 cells expressing only IP3R1^R504Q; format: cell-based
[9] = target: NT^R504Q fragment of IP3R1 (Rattus norvegicus, UniProt P29994, DEL318-332/R504Q); assay: Equilibrium-competition 3H-IP3 binding to NT^R504Q; details: TEM
Chain of NT^R504Q fragment of IP3R1 (P29994 1-589 isoform P29994-2 R489Q limits assumed): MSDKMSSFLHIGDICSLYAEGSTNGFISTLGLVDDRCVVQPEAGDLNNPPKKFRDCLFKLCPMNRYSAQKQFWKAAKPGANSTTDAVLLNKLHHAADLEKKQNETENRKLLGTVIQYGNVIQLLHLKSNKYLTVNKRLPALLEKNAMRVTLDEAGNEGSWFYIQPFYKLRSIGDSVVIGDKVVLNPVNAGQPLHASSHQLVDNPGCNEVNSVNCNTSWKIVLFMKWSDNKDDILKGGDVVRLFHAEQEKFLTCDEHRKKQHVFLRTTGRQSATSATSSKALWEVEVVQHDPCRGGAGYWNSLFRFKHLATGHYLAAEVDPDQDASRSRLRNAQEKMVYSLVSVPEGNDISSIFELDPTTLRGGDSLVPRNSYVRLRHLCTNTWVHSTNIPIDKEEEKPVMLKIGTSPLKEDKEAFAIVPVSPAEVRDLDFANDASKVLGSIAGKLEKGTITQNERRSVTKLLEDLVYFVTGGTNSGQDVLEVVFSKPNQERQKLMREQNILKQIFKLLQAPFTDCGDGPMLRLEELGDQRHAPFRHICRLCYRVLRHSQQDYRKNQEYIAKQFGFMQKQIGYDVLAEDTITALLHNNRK
Outline: as §2

[10] = target: NT^R568Q fragment of IP3R1 (Rattus norvegicus, UniProt P29994, DEL318-332/R568Q); assay: Equilibrium-competition 3H-IP3 binding to NT^R568Q
Outline: as §2

[11] = system: IP3R; details: recalculated from published data; ref Takahashi et al., 1994a,b,c; cited from earlier work

Chain of IBC^R504Q fragment of IP3R1 (P29994 224-604 R504Q): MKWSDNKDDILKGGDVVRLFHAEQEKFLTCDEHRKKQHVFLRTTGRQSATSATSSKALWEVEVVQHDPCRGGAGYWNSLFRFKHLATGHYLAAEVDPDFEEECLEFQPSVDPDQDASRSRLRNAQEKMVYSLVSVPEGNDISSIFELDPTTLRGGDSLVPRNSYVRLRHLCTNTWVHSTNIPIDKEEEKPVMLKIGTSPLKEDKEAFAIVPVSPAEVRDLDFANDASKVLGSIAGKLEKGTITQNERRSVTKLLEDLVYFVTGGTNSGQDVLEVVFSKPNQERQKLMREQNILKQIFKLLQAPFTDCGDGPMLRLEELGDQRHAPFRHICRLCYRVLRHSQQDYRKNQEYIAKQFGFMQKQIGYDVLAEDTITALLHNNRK

Relative affinity ΔpKd, R504Q / wild-type IBC ([1]; IBC^R504Q vs IBC): 2.55 ± 0.05
fold reduction of affinity by the R504Q mutation ([1]; IBC^R504Q vs IBC): 353 fold
nHill ± SEM ([1]; IBC^R504Q): 1.5 ± 0.2
Kd ([1]; Kd, IBC^R504Q): 149 nM
fold greater affinity than IP3 [2]: ~20 fold
nHill ± SEM [2]: 1.3 ± 0.3
Kd ([2]; Kd): 0.31 nM
Binding ΔpKd, IP3 / AdA ([2]; pair IP3 / AdA): 1.37 ± 0.07
Kd [3]: 9.48 nM
Relative affinity ΔpKd, R568Q / wild-type IBC ([3]; IBC^R568Q vs IBC, CLM): 1.49 ± 0.11
fold reduction of affinity by the R568Q mutation ([3]; IBC^R568Q vs IBC, CLM): ~30 fold and 31 fold
nHill ± SEM ([3]; IBC^R568Q, CLM): 1.3 ± 0.6
EC50 [4]: 20 nM
Relative potency ΔpEC50, R568Q / wild-type IP3R1 ([4]; Ca2+ release, IP3R1^R568Q vs IP3R1): 0.81 ± 0.07
fold reduction of potency in IP3R1^R568Q cells ([4]; Ca2+ release, vs wild-type IP3R1): sixfold
Ca2+ release nHill ± SEM ([4]; IP3R1^R568Q): 1.0 ± 0.2
Release (%) ([4]; maximal Ca2+ release, IP3R1^R568Q): 53 ± 3%
Binding nHill ± SEM [5]: 1.5 ± 0.1
nHill ± SEM ([6]; CLM): 1.3 ± 0.2
Kd ([6]; Kd, CLM): 3.44 nM
fold greater affinity than IP3 ([6]; TEM): about 15 fold
nHill ± SEM ([6]; TEM): 1.0 ± 0.1
Kd ([6]; pKd ± SEM, TEM): 0.141 nM
Binding ΔpKd, IP3 / AdA ([6]; CLM): 1.14 ± 0.21
Binding ΔpKd, IP3 / AdA ([6]; TEM): 1.18 ± 0.12
EC50 ([7]; Ca2+ release EC50, DT40 cells expressing wild-type IP3R1): 3 nM
EC50 ([7]; Ca2+ release pEC50 ± SEM, permeabilized DT40-IP3R1 cells, CLM): 3.09 nM
fold more potent than IP3 in functional assays ([7]; CLM): ~12 fold
fold more potent than IP3 in functional assays ([7]; CLM, listed as Adenophostin A): at least 12 fold
Ca2+ release, Release (%) ([7]; maximal Ca2+ release, fraction of ATP-dependent uptake, wild-type IP3R1): 78 ± 3%
Ca2+ release ΔpEC50, IP3 / AdA ([7]; pair IP3 / AdA, DT40-IP3R1 cells): 1.09 ± 0.05
Ca2+ release nHill ± SEM ([7]; permeabilized DT40-IP3R1 cells, CLM): 1.4 ± 0.1
EC50 [8]: 604 nM
Relative potency ΔpEC50, R504Q / wild-type IP3R1 ([8]; Ca2+ release, IP3R1^R504Q vs IP3R1): 2.29 ± 0.06
Ca2+ release nHill ± SEM ([8]; IP3R1^R504Q): 1.3 ± 0.2
Release (%) ([8]; maximal Ca2+ release, IP3R1^R504Q): 61 ± 3%
Kd ([9]; Kd): 16.5 nM
nHill ± SEM [9]: 0.9 ± 0.1
Kd [10]: 2.81 nM
nHill ± SEM ([10]; NT^R568Q, TEM): 1.3 ± 0.2
Structure (SMILES): Nc1ncnc2c1ncn2[C@@H]1O[C@H](CO)[C@@H](O[C@H]2O[C@H](CO)[C@@H](OP(=O)(O)O)[C@H](OP(=O)(O)O)[C@H]2O)[C@H]1OP(=O)(O)O [AdA, adenophostin A]
fold greater affinity than IP3 [11]: about 18 fold
